TAAR1 antag – human TAAR1 antagonists, primary screen, Fluo-8 calcium fluorescence, CHO RD-HGA16 cells | inhibition, % at 3 µM | antagonist | actives 1.5% (n = 360,000) | Trace amine-associated receptor 1 (Homo sapiens), Q96RJ0;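 active = inhibition above a per-plate cutoff, the mean inhibition of test compounds on that plate plus 3 SD, cut at about 49% in these data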;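 also: 0% = DMSO plus EC80 beta-PEA response and 100% = DMSO alone without agonist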
Target sequence (Q96RJ0 whole entry, looked up): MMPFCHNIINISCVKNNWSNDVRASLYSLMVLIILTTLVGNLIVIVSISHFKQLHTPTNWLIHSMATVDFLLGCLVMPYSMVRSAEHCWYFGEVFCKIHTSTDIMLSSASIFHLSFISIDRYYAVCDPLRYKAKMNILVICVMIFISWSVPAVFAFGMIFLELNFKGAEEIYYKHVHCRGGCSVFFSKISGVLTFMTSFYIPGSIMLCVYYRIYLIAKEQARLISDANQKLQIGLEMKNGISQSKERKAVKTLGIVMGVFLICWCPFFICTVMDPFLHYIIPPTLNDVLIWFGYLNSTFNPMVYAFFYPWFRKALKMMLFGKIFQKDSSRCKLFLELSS
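test system = CHO RD-HGA16 cells bearing hTAAR1 | replication = singlicate | controls = DMSO-only wells and EC80 β-PEA-stimulated wells | reagent = EC80 β-phenethylamine stimulus | read-out basis = percent inhibition of PEA-evoked calcium signal, max/basal emission ratio | schedule = seeding 17-24 h prior, 75-min 37 °C, 30-min RT dye loading | signal = kinetic Fluo-8 calcium fluorescence measurement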
OX1R antag-1 – OX1R (HCRTR1) antagonists, primary screen, fluorescence, CHO/OX1R cells, Fluo-8 calcium, orexin A. Orexin/Hypocretin receptor type 1 (Homo sapiens), O43613. Fluo-8 calcium fluorescence. inhibition, % at 5 µM. actives 0.43% (n = 330,000). AID 434989, 2010;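 active = inhibition above its plate's threshold, mean inhibition of all tested compounds on the plate plus 3 SD, cut at about 37% in these data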;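 also: 0% = orexin A challenge wells and 100% = SB-334867-A antagonist wells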
OX1R antag-2 – antagonists of human orexin 1 receptor (OX1R). Orexin/Hypocretin receptor type 1 (Homo sapiens), O43613. OX1R-expressing cells, FRET antagonist read-out. inhibition, % at 6.6 µM. actives 1.8% (n = 330,000). AID 485270, 2010; in the data active = inhibition mostly above about 38%, no sharp cut-off; inactive = mostly below about 40%;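 also: 0% = agonist challenge alone and 100% = reference antagonist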
GalR3 antag – GalR3 antagonists in HEK293 cells, primary screen, cell-based, fluorescence readout; Galanin receptor type 3 (Homo sapiens), O60755; HEK293 GalR3-CNG cAMP membrane potential fluorescence; galR3 body fused to GalR1 C-terminus; inhibition, % at 3 µM; actives 0.44% (n = 360,000); AID 651719, 2012;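 active = inhibition above the screen-wide average plus 3 SD, cut at about 13% in these data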;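 also: forskolin and galanin both at EC90 stimulate the cells; cAMP rise reported by CNG channel membrane potential dye signal; 0% = forskolin plus galanin with DMSO and 100% = forskolin alone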
CHO parental Ca – ATP-evoked calcium signal inhibitors, parental CHO, primary screen, counter-screen for OX1R antagonist project, cell-based, fluorescence, Fluo-8 calcium dye. actives 0.63% (n = 330,000). inhibition, % at 5.6 µM. parental CHO-K1, ATP-induced calcium, Fluo-8 fluorescence;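 active = inhibition above that plate's mean sample inhibition plus 3 SD, cut at about 26% in these data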;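 also: 0% = ATP-challenged DMSO wells and 100% = DMSO wells without ATP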
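Material – parental CHO cells · Reagent – ATP stimulus · Compound – single nominal dose of 5.6 µM per compound · Detection – Fluo-8 fluorescence · Read-out basis – percent inhibition of calcium signal · Controls – ATP-challenged DMSO wells low, unchallenged DMSO wells high · Repeats – no replicates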
TAAR1 agonist – human TAAR1 agonists, primary screen, Fluo-8 calcium fluorescence, CHO RD-HGA16 cells. Trace amine-associated receptor 1 (Homo sapiens), Q96RJ0. vehicle wells 0%, saturating PEA agonist 100%. activation, % at 3 µM. actives 0.99% (n = 360,000);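 active = activation above the mean activation of all test compounds in the run plus 3 SD, cut at about 38% in these data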
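Signal – calcium-sensitive Fluo-8 signal, excitation 470-495, emission 515-575 nm · System – RD-HGA16 (CHO) cells co-expressing Gα16 and hTAAR1 · Incubation – 17-24 h seeding, 75 min 37 °C dye, 30 min RT · Compound dosing – 3 µM single concentration · Repeats – no replicates (n 1)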
OX1R HTRF confirm – OX1R (HCRTR1) antagonists, confirmation, cell-based, HTRF | shares compounds with OX1R antag-2 | OX1R-expressing cells, HTRF antagonist assay | inhibition, % at 6.6 µM | actives 49% (n = 1,800); in the data active = inhibition above about 55%;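 also: CHO cells expressing OX1R stimulated with orexin A at about EC80; 0% = agonist challenge alone and 100% = reference antagonist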
CHO-K1 HTRF cnt – signal inhibition in parental CHO-K1 cells, counter-screen for OX1R antagonist project, cell-based, HTRF | shares compounds with OX1R antag-2 | HTRF counterscreen | inhibition, % at 6.6 µM | actives 48% (n = 1,800) | AID 493232, 2011; in the data active = inhibition above about 17%;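 also: 0% = agonist challenge with vehicle and 100% = vehicle alone without agonist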
Starred values were filed as active, the others as inactive; nt = no result shown. Sampled rows, rich in hits. Any-hit rate of the full collection: about 4.3%.

SMILES | TAAR1 antag | OX1R antag-1 | OX1R antag-2 | GalR3 antag | CHO parental Ca | TAAR1 agonist | OX1R HTRF confirm | CHO-K1 HTRF cnt
CC1=C2CCCC[C@@]23C2C(=O)N(C)C(=O)[C@@H]2ON3OC1 (stereo partly drawn) | -1.2 | nt | nt | -6.2 | nt | 0.1 | nt | nt
Cc1ccc2cc3cc(C(=O)NCCCN4CCCCCC4)oc3nc2c1 | -0.7 | -24.1 | 82.2* | -4.2 | -27.4 | 0.2 | 42.3 | 36.2*
O=[N+]([O-])c1cc(C=Nc2cccc3c(O)cccc23)ccc1Cl | nt | -12.9 | 43.5 | nt | -8.2 | nt | nt | nt
COc1cccc(/C=N/Nc2ccc([N+](=O)[O-])cc2)c1O | 15.9 | -3.8 | 14.8 | -8.8 | -5.6 | 14.9 | nt | nt
CC(=O)N(C)C1=C(O)c2ccccc2C(=O)C1=O | 11.9 | -7.4 | 83.4* | -2.8 | -2.1 | 3.2 | 51.3 | 93.5*
O=S(=O)(NCc1ccccn1)c1cccc2nsnc12 | 2.6 | -4.4 | 85.0* | 2.9 | -9.9 | 7.1 | 30.7 | 42.8*
COC(=O)[C@]12C[C@H](CC(=O)NCc3ccc(OC)c(OC)c3)C(=O)N(CCC3=CCCCC3)C1=C[C@H](COCc1ccccc1)O[C@@H]2C | -18.0 | nt | nt | -6.1 | nt | -1.5 | nt | nt
CN(CC(=O)Nc1ccccc1Cl)C(=O)Cn1cnc2ccc(Cl)cc2c1=O | 0.8 | -32.6 | 4.2 | 1.6 | -9.2 | 6.4 | nt | nt
O=C(NCCCCC(NC(=O)c1ccc([N+](=O)[O-])cc1)C(=O)O)c1ccc([N+](=O)[O-])cc1 (stereo not drawn) | 9.2 | -12.4 | 136.9* | -3.7 | -12.3 | 0.4 | 36.7 | 58.2*
O=C(CCS(=O)(=O)c1cccc2nsnc12)NCc1ccccc1 | -11.6 | -26.1 | 119.7* | -2.1 | -16.8 | 0.3 | 40.2 | 38.6*
CCOC(=O)c1c(COC(=O)c2ccco2)nc2ccccc2[n+]1[O-] | 8.3 | -13.1 | 106.8* | -0.5 | -24.4 | 11.2 | 52.7 | 28.2*
O=C(OCc1ccccc1)N1CCCC2CC1c1ccccc12 (stereo not drawn) | 21.3 | nt | nt | -4.1 | nt | 7.4 | nt | nt
O=C1C=C(c2cccc3c2oc2ccccc23)CCC1 | 1.5 | -29.9 | 80.5* | -3.7 | -25.2 | 13.4 | 60.4* | 11.9
Cc1cc(NC(=O)CON=C(N)CC(=O)Nc2ccccc2Cl)ccc1Br | -31.9 | nt | nt | -3.7 | nt | 1.4 | nt | nt
Cc1cccn2cc(-c3cccc(NC(=O)c4cccs4)c3)nc12 | -10.3 | -4.3 | 111.1* | -6.0 | -23.5 | 5.9 | 92.8* | -0.8
CC(NS(=O)(=O)c1ccc([N+](=O)[O-])cc1)C(=O)NN (stereo not drawn) | 12.6 | -14.4 | 84.8* | -7.3 | -6.5 | 2.4 | 28.3 | 48.2*
Cc1cccc(C(=O)OCC(=O)NC(=O)c2ccccc2)c1O | -7.5 | -16.1 | 14.7 | -4.0 | -5.9 | 0.6 | nt | nt
COc1ccc(C(=O)NCCn2cc(SCC(=O)Nc3cc(C)on3)c3ccccc32)cc1OC | 15.9 | -13.7 | 42.5 | -3.1 | -23.1 | 8.1 | nt | nt
O=C(CCS(=O)(=O)c1ccccc1)Nc1ncc([N+](=O)[O-])s1 | -1.1 | -16.2 | 57.9 | -6.8 | -8.6 | 4.5 | nt | nt
CN(C)C(=O)c1cc2cc([N+](=O)[O-])ccc2s1 | -0.3 | -6.7 | 119.8* | -1.4 | 4.7 | 6.7 | 38.8 | 32.7*
Cc1ccc(/C(O)=C2/C(=O)C(=O)N(CCN3CCOCC3)C2c2ccccn2)cc1 (stereo not drawn) | -11.6 | -2.5 | 82.3* | -1.6 | 15.0 | 11.6 | 23.7 | 32.7*
COc1cccc(/C=C2/SC(=S)N(CC(=O)NNC(=O)c3ccccc3OC)C2=O)c1 | -21.9 | -7.2 | 86.0* | -6.2 | -6.3 | 0.6 | 96.2* | 3.3
O=C(OCc1cn([C@H]2C[C@H](c3ccc(Cl)cc3)N(C(=O)c3cccs3)C[C@@H]2O)nn1)c1ccccc1 | 9.1 | nt | nt | -7.0 | nt | 2.7 | nt | nt

Screens (PubChem)
